Measurements reported in ChEMBL document CHEMBL4002637, “Synthesis, characterization, in vitro SAR and in vivo evaluation of N,N'bisnaphthylmethyl 2-alkyl substituted imidazolium salts against NSCLC” (Bioorg Med Chem Lett, 2017).
Active and inactive are the calls of the source. No cut-off for these calls is given here.

Key:
NCI-H1975 [1] = assay: Antiproliferative activity against human NCI-H1975 cells using 1% DMSO/water compound formulation after 72 hrs by MTT assay; type: functional, cell-based; settings: NCI-H1975, 72 h
Outline: (§1)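 MTT anti-proliferation on NSCLC lines. Compounds dissolved in DMSO, diluted with water to 1% DMSO, then into growth medium (max 0.032% DMSO on cells); or dissolved in 10% (w/v) 2-HPβCD in water, then diluted (max 0.008% w/w 2-HPβCD in wells; vehicle controls at 0.008%). IC50 = concentration giving 50% loss of viability versus control cells. Cisplatin dissolved in water with stirring.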

NCI-H460 [2] = assay: Growth inhibition of human NCI-H460 cells assessed as cell growth at 10 uM after 24 hrs by SRB assay relative to control; type: functional; settings: NCI-H460, 24 h, read-out: Activity
Outline: (§2)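 NCI DTP one-dose screen: cells plated at density set by doubling rate, incubated overnight, then exposed to compound at 10 μM for 24 hours. Growth percentage from protein density at end versus start of experiment, relative to initial cell number.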

NCI-H460 [3] = assay: Growth inhibition of human NCI-H460 cells after 24 hrs by SRB assay; type: functional; settings: NCI-H460, 24 h
NCI-H460 [4] = assay: Antiproliferative activity against human NCI-H460 cells using 10% 2-HPbetaCD compound formulation after 72 hrs by MTT assay; type: functional, cell-based; settings: NCI-H460, 72 h; outline: as §1
A549 [5] = assay: Antiproliferative activity against human A549 cells using 10% 2-HPbetaCD compound formulation after 72 hrs by MTT assay; type: functional, cell-based; settings: A549, 72 h; outline: as §1
Mus musculus [6] = assay: Acute toxicity in C57BL/6 mouse assessed as weight loss at 20 mg/kg, ip administered as 20% 2HPbetaCD formulation; type: organism-based; settings: in vivo
Outline: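 Female/male not stated; C57BL/6 mice received 20 mg/kg IP on day zero in 100 μL of 20% (w/v) 2-HPβCD, then a second 15 mg/kg IP dose on day fourteen. Vehicle controls got 100 μL of 20% 2-HPβCD IP on days 0, 7, 14, 21, 25 and 29. Body weight and behaviour were monitored throughout, with survival plotted Kaplan-Meier.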

NCI-H1975 [7] = assay: Potency index, ratio of compound cisplatin IC50 to compound IC50 for human NCI-H1975 cells using 1% DMSO/water compound formulation; type: functional
NCI-H522 [8] = assay: Growth inhibition of human NCI-H522 cells after 24 hrs by SRB assay; type: functional; settings: NCI-H522, 24 h
NCI-H460 [9] = assay: Induction of apoptosis in human NCI-H460 cells assessed as blebbing at 40 uM up to 6 hrs using 1% DMSO/water compound formulation by Annexin V-FITC/propidium iodide staining based fluorescence microscopic method; type: functional, cell-based
NCI-H1975 [10] = assay: Antiproliferative activity against human NCI-H1975 cells using 10% 2-HPbetaCD compound formulation after 72 hrs by MTT assay; type: functional, cell-based; settings: NCI-H1975, 72 h; outline: as §1
Mus musculus [11] = assay: Acute toxicity in C57BL/6 mouse assessed as weight loss at 20 mg/kg, ip administered as 20% 2HPbetaCD formulation on day 1 followed by redosing with 15 mg/kg, ip on day 14 relative to control; type: organism-based; settings: in vivo
Outline: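 C57BL/6 mice given IP 100 μL of 20 mg/kg (based on 20 g mean mass) in 20% w/v 2-HPβCD on day 0, then 15 mg/kg on day 14. Vehicle mice received 2-HPβCD on days 0, 7, 14, 21, 25 and 29. Body weight, behaviour and survival monitored.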

NCI-H226 [12] = assay: Growth inhibition of human NCI-H226 cells assessed as cell growth at 10 uM after 24 hrs by SRB assay relative to control; type: functional; settings: NCI-H226, 24 h, read-out: Activity; outline: as §2
Bos taurus [13] = species: Bos taurus; assay: Inhibition of ethidium bromide binding to calf thymus DNA assessed as at 13.3 uM using 10% 2HPbetaCD/water compound formulation by spectrofluorometric method
Bos taurus [14] = species: Bos taurus; assay: Binding affinity to calf thymus DNA assessed as increase in viscosity at 10 to 70 uM using 1% DMSO/water compound formulation by Ostwald viscometric method
NCI-H226 [15] = assay: Growth inhibition of human NCI-H226 cells after 24 hrs by SRB assay; type: functional; settings: NCI-H226, 24 h
A549 [16] = assay: Growth inhibition of human A549 cells after 24 hrs by SRB assay; type: functional; settings: A549, 24 h
NCI-H460 [17] = assay: Induction of apoptosis in human NCI-H460 cells at 40 uM up to 1 hr using 1% DMSO/water compound formulation by Annexin V-FITC/propidium iodide staining based fluorescence microscopic method; type: functional, cell-based
HCC827 [18] = assay: Antiproliferative activity against human HCC827 cells using 1% DMSO/water compound formulation after 72 hrs by MTT assay; type: functional, cell-based; settings: HCC827, 72 h; outline: as §1
Bos taurus [19] = species: Bos taurus; assay: Binding affinity to calf thymus DNA assessed as increase in viscosity at 10 to 70 uM using 10% 2HPbetaCD/water compound formulation by Ostwald viscometric method
NCI-H460 [20] = assay: Disruption of mitochondrial membrane potential in human NCI-H460 cells at 20 uM up to 30 mins using […] by JC1/DAPI staining based confocal microscopic method; type: functional, cell-based
HOP-62 = assay: Growth inhibition of human HOP62 cells after 24 hrs by SRB assay; type: functional; settings: HOP-62, 24 h
A549 [21] = assay: Antiproliferative activity against human A549 cells using 1% DMSO/water compound formulation after 72 hrs by MTT assay; type: functional, cell-based; settings: A549, 72 h; outline: as §1
NCI-H522 [22] = assay: Growth inhibition of human NCI-H522 cells assessed as cell growth at 10 uM after 24 hrs by SRB assay relative to control; type: functional; settings: NCI-H522, 24 h, read-out: Activity; outline: as §2
HOP-92 = assay: Growth inhibition of human HOP92 cells after 24 hrs by SRB assay; type: functional; settings: HOP-92, 24 h
HCC827 [23] = assay: Antiproliferative activity against human HCC827 cells using 10% 2-HPbetaCD compound formulation after 72 hrs by MTT assay; type: functional, cell-based; settings: HCC827, 72 h; outline: as §1
Bos taurus [24] = species: Bos taurus; assay: Inhibition of ethidium bromide binding to calf thymus DNA assessed as at 13.3 uM using 1% DMSO/water compound formulation by spectrofluorometric method
NCI-H23 = assay: Growth inhibition of human NCI-H23 cells after 24 hrs by SRB assay; type: functional; settings: NCI-H23, 24 h
NCI-H460 [25] = assay: Induction of apoptosis in human NCI-H460 cells assessed as blebbing at 40 uM after 14 hrs using 10% 2HPbetaCD/water compound formulation by Annexin V-FITC/propidium iodide staining based fluorescence microscopic method; type: functional, cell-based
Outline: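 Annexin V-FITC/propidium iodide staining of H460 cells in 6-well plates. Compound given in 10% (w/v) 2-HPβCD aqueous solution. Imaged at 12, 14, 17 and 20 h with 20× objective as merged transmitted, green and red channels. Controls: 2-HPβCD and cisplatin, 20 h.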

[26] = read-out: LC50 (the source's name)

For `CCc1n(Cc2ccc3ccccc3c2)cc[n+]1Cc1ccc2ccccc2c1.[Br-]`, the IC50 (NCI-H1975 [1]) was 0.66 µM, the growth at 10 µM (NCI-H460 [2]) was 5.54% and the GI50 (NCI-H460 [3]) was 0.724 µM. It also gave a TGI (NCI-H460 [3]) of 2.15 µM, a CC50 (NCI-H460 [3]; [26]) of 2.15 µM and an IC50 (NCI-H460 [4]) of 0.99 µM. For the same compound, the IC50 (A549 [5]) was 2.34 µM, the Activity (Mus musculus [6]) was “Toxic” and the “Ratio IC50” value (NCI-H1975 [7]) was 15. For the same compound, the GI50 (NCI-H522 [8]) was 0.303 µM, the TGI (NCI-H522 [8]) was 1.44 µM and the CC50 (NCI-H522 [8]; [26]) was 1.44 µM. The Activity (NCI-H460 [9]) was “Active”, the IC50 (NCI-H1975 [10]) was 0.56 µM and the Activity (Mus musculus [11]) was 6%. For the same compound, the growth at 10 µM (NCI-H226 [12]) was 6.75%, the inhibition (Bos taurus [13]) was “inactive” and the Activity (Bos taurus [14]) was “inactive”. It also gave a GI50 (NCI-H226 [15]) of 1.08 µM, an LC50 (NCI-H226 [15]) of 3.82 µM and a TGI (NCI-H226 [15]) of 3.82 µM. It also gave a GI50 (A549 [16]) of 2.59 µM, a TGI (A549 [16]) of 13.9 µM and a CC50 (A549 [16]; [26]) of 57.9 µM. For the same compound, the Activity (NCI-H460 [17]) was “Active”, the IC50 (HCC827 [18]) was 1.15 µM and the Activity (Bos taurus [19]) was “inactive”. For the same compound, the Activity (NCI-H460 [20]) was “Active”, the GI50 (HOP-62) was 1.42 µM and the LC50 (HOP-62) was 9.36 µM. For the same compound, the TGI (HOP-62) was 3.65 µM, the IC50 (A549 [21]) was 2.63 µM and the growth at 10 µM (NCI-H522 [22]) was -25.4%. It also gave a GI50 (HOP-92) of 0.338 µM, a TGI (HOP-92) of 1.77 µM and a CC50 (HOP-92; [26]) of 1.77 µM. For the same compound, the IC50 (HCC827 [23]) was 0.97 µM, the inhibition (Bos taurus [24]) was “inactive” and the GI50 (NCI-H23) was 0.396 µM. For the same compound, the TGI (NCI-H23) was 2.02 µM, the CC50 (NCI-H23; [26]) was 2.02 µM and the Activity (NCI-H460 [25]) was “Active”.
